In the library only some 4% were active in any assay of this set; here they are far more common.
TAAR1 ag – human TAAR1 agonists, primary screen, Fluo-8 calcium fluorescence, CHO RD-HGA16 cells; vehicle wells 0%, saturating PEA agonist 100%; Trace amine-associated receptor 1 (Homo sapiens), Q96RJ0; activation, % at 3 µM; actives 0.99% (n = 360,000);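 active means activation above the mean activation of all test compounds in the run plus 3 SD, cut at about 38% in these data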
Target sequence (Q96RJ0 whole entry, looked up): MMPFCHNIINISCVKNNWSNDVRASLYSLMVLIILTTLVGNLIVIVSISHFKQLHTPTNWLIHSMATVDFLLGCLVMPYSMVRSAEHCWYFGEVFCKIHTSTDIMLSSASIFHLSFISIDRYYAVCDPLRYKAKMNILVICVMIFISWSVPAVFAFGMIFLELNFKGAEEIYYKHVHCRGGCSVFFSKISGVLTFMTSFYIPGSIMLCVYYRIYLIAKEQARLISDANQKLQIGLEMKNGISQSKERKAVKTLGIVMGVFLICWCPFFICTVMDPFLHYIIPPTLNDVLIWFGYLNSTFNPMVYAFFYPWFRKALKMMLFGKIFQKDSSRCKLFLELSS
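Repeats: no replicates (n 1) | Material: CHO-derived RD-HGA16 cells with stable Gα16 and human TAAR1 | Technique: Kinetic Fluo-8 calcium fluorescence | Schedule: 17-24 h seeding, 75 min 37 °C dye, 30 min RT | Evaluation: % activation from peak over basal fluorescence ratio, DMSO-to-PEA scaled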
CHO parental Ca – ATP-evoked calcium signal inhibitors, parental CHO, primary screen, counter-screen for OX1R antagonist project, cell-based, fluorescence, Fluo-8 calcium dye. parental CHO-K1, ATP-induced calcium, Fluo-8 fluorescence. inhibition, % at 5.6 µM. actives 0.63% (n = 330,000). AID 463079, 2010;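 active means inhibition above that plate's mean sample inhibition plus 3 SD, cut at about 26% in these data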
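material = parental CHO cells | also added = ATP as calcium-mobilizing challenge | dosing = single point at 5.6 µM | detection = intracellular calcium via Fluo-8 no-wash fluorescent dye | read-out = % inhibition | benchmarks = low control ATP plus DMSO, high control DMSO only | repeats = one well per compound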
NTR1 agonist – agonists of human NTR1, primary screen, imaging, U2OS cells, beta-arrestin-GFP, high content; Neurotensin receptor type 1 (Homo sapiens), P30989; NTR1-U2OS beta-arrestin-GFP spot imaging, agonist mode; activation, % at 20 µM; actives 0.17% (n = 330,000); AID 493036, 2011;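 active means activation at or above 40% of the spot to cytoplasm intensity ratio, with at least 20 cells analyzed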
OX1R antag-1 – antagonists of human orexin 1 receptor (OX1R); Orexin/Hypocretin receptor type 1 (Homo sapiens), O43613; OX1R-expressing cells, FRET antagonist read-out; inhibition, % at 6.6 µM; actives 1.8% (n = 330,000); AID 485270, 2010; in the data active means inhibition mostly above about 38%, no sharp cut-off; inactive means mostly below about 40%
Target sequence (O43613 whole entry, looked up): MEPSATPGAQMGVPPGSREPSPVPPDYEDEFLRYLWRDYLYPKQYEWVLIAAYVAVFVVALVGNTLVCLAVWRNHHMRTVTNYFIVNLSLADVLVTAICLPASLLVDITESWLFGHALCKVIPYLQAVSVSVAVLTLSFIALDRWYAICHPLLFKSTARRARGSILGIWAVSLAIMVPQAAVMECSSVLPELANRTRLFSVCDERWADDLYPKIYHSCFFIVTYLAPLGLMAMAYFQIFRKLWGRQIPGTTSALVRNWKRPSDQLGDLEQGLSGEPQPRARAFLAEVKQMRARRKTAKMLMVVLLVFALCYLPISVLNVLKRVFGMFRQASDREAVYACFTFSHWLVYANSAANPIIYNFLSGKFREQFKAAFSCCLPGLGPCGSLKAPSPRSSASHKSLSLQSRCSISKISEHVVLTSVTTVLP
TAAR1 antag – human TAAR1 antagonists, primary screen, Fluo-8 calcium fluorescence, CHO RD-HGA16 cells; Trace amine-associated receptor 1 (Homo sapiens), Q96RJ0; antagonist; inhibition, % at 3 µM; actives 1.5% (n = 360,000); AID 624466, 2012;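 active means inhibition above a per-plate cutoff, the mean inhibition of test compounds on that plate plus 3 SD, cut at about 49% in these data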
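test system = CHO RD-HGA16 cells bearing hTAAR1 | replication = singlicate | controls = DMSO-only wells and EC80 β-PEA-stimulated wells | reagent = EC80 β-phenethylamine stimulus | read-out basis = percent inhibition of PEA-evoked calcium signal, max/basal emission ratio | schedule = seeding 17-24 h prior, 75-min 37 °C, 30-min RT dye loading | signal = kinetic Fluo-8 calcium fluorescence measurement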
OX1R antag-2 – OX1R (HCRTR1) antagonists, primary screen, fluorescence, CHO/OX1R cells, Fluo-8 calcium, orexin A | Orexin/Hypocretin receptor type 1 (Homo sapiens), O43613 | Fluo-8 calcium fluorescence | inhibition, % at 5 µM | actives 0.43% (n = 330,000) | AID 434989, 2010;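 active means inhibition above its plate's threshold, mean inhibition of all tested compounds on the plate plus 3 SD, cut at about 37% in these data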
NTR1 ag conf – NTR1 agonists, single-dose retest, confirmation, imaging, U2OS cells, beta-arrestin-GFP, single concentration | shares compounds with NTR1 agonist | NTR1-U2OS beta-arrestin-GFP translocation imaging | activation, % at 20 µM | actives 38% (n = 480) | AID 504550, 2011;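 active means mean activation at 20 µM of at least 40%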
nonsel antag count – nonselective antagonists in TAAR1 counter-screen cells, counter-screen for hTAAR1 antagonist project, cell-based, fluorescence, calcium; shares compounds with TAAR1 antag; counterscreen cell line, antagonist mode; inhibition, % at 3 µM; actives 77% (n = 2,400); in the data active means inhibition above about 22%;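 further: CHO-Ga16 host cells stimulated with ATP at an EC80 level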
TAAR1 ant conf – human TAAR1 antagonists, retest of hits, confirmation, cell-based, fluorescence | shares compounds with TAAR1 antag | TAAR1-expressing cells, fluorescence antagonist read-out | inhibition, % at 3 µM | actives 40% (n = 2,400) | AID 651785, 2012; in the data active means inhibition above about 49%;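 further: CHO-Ga16 host cells challenged with agonist PEA near its EC80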
Ga16 ag counter – calcium activation in Ga16-expressing cells, counter-screen for TAAR1 antagonist project, cell-based, fluorescence. shares compounds with TAAR1 antag. agonist counterscreen. activation, % at 3 µM. actives 18% (n = 2,400). AID 651953, 2012; in the data active means activation above about 12%
TAAR1 ag count – TAAR1 activation by candidate antagonists – cell-based, fluorescence, counter-screen for TAAR1 antagonist project; shares compounds with TAAR1 antag; hTAAR1 cell line, agonist mode; actives 2% (n = 2,400); activation, % at 3 µM; in the data active means activation above about 37%;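 further: CHO cells stably expressing TAAR1 with calcium dye readout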
Large screens that a line does not name were inactive (follow-up assays come after a bar, where shown).

O=C(COc1ccccc1[N+](=O)[O-])Nc1ccc(NC(=O)c2cc3ccccc3o2)cc1	NTR1 agonist 40 | NTR1 ag conf inactive
O=C(Nc1ccc(N2CCN(C(=O)c3ccco3)CC2)c(Cl)c1)c1cc2ccccc2o1	CHO parental Ca 36.5, NTR1 agonist 42.1, OX1R antag-1 71.9, TAAR1 antag 84.4 | NTR1 ag conf 63.4 | nonsel antag count 41.3 | TAAR1 ant conf 67.1 | Ga16 ag counter inactive | TAAR1 ag count inactive
N#C/C(=C\c1cn[nH]c1-c1ccc(Cl)cc1)C(=O)NCc1ccccc1	NTR1 agonist 43 | NTR1 ag conf inactive
COC(=O)C1=C(C)N(Cc2ccccc2C(F)(F)F)C(=NCc2ccc(OC)cc2)NC1c1cccc(Cl)c1 (stereo unspecified)	none (no result: CHO parental Ca, NTR1 agonist, OX1R antag-1, OX1R antag-2)
N#C/C(=C/c1cn[nH]c1-c1ccc(Br)cc1)C(=O)O	none
O=C(Cc1cccs1)Nc1nc(-c2ccc(F)c(F)c2)cs1	NTR1 agonist 51.7, TAAR1 antag 72.4 | NTR1 ag conf inactive | nonsel antag count 39.2 | TAAR1 ant conf 55.5 | Ga16 ag counter inactive | TAAR1 ag count inactive
O=C(Nc1nc(-c2nc3ccccc3s2)cs1)C1COc2ccccc2O1 (stereo unspecified)	NTR1 agonist 41.4, TAAR1 antag 59.8 | NTR1 ag conf inactive | nonsel antag count 25.5 | TAAR1 ant conf inactive | Ga16 ag counter inactive | TAAR1 ag count inactive
C=CCn1c(=NC(=O)c2cccc(N3C(=O)CCC3=O)c2)sc2cccc(OC)c21	NTR1 agonist 46.6, TAAR1 antag 73.9 | NTR1 ag conf 53.9 | nonsel antag count 26.8 | TAAR1 ant conf 52.4 | Ga16 ag counter inactive | TAAR1 ag count inactive
c1ccc(-c2nnc(-c3ccccc3)nn2)cc1	none
CCN(Cc1ccccc1)C(=O)c1c(-c2ccccc2Cl)noc1C	none
Cc1c(/C=N/NC(=O)c2ccccc2O)c2ccccn2c1C(=O)c1ccc(F)cc1	NTR1 agonist 114.3, TAAR1 antag 92.9 | NTR1 ag conf inactive | nonsel antag count 48.3 | TAAR1 ant conf 94.4 | Ga16 ag counter 11.5 | TAAR1 ag count inactive
COc1ccccc1CC(=O)NNC(=O)c1ccco1	none
CC(C)(C)OC(=O)NCc1ccc(CNC(=O)c2[nH]cnc2C(=O)NCC(=O)OCc2ccccc2)cc1	NTR1 agonist 55.5, TAAR1 antag 91.8 | NTR1 ag conf inactive | nonsel antag count 48.9 | TAAR1 ant conf 66.5 | Ga16 ag counter 12.5 | TAAR1 ag count inactive
COc1cc(C(=O)N/N=C/c2ccc(OC(=O)c3cccc(C)c3)cc2)ccc1O	NTR1 agonist 51.6, TAAR1 antag 79.5 (no result: CHO parental Ca, OX1R antag-1, OX1R antag-2) | NTR1 ag conf inactive | nonsel antag count 39.5 | TAAR1 ant conf 62.5 | Ga16 ag counter 12.6 | TAAR1 ag count inactive
CC(=O)OCC(=O)C1CCC2C3CC=C4CC(O)CCC4(C)C3CCC12C (stereo unspecified)	none
COc1ccc(-n2ncc3c(N4CCN(Cc5ccccc5)CC4)ncnc32)cc1	NTR1 agonist 67.1, TAAR1 antag 59.6 | NTR1 ag conf 56.1 | nonsel antag count 27.6 | TAAR1 ant conf 49.7 | Ga16 ag counter inactive | TAAR1 ag count inactive
O=C(O)c1ccc(N=NNc2cccc([N+](=O)[O-])c2)cc1	none
Cc1cc(C)n(-c2nc(Nc3ccccc3C(F)(F)F)nc(-n3nc(C)cc3C)n2)n1	CHO parental Ca 41.7, NTR1 agonist 57.0, TAAR1 antag 91.8, OX1R antag-2 62.5 | NTR1 ag conf 43.3 | nonsel antag count 42.5 | TAAR1 ant conf 70.2 | Ga16 ag counter 13.2 | TAAR1 ag count inactive
CCn1c(SCc2ccc(Cl)cc2Cl)nc2nc3c(cc2c1=O)CCCC3	NTR1 agonist 43.9 | NTR1 ag conf inactive
COC(=O)N1C[C@H](OCc2ccc3c(c2)OCO3)[C@H]2C[C@@H]1c1ccccc1O2	none (no result: CHO parental Ca, NTR1 agonist, OX1R antag-1, OX1R antag-2)
CNC(=O)c1[nH]cnc1C(=O)N[C@@H](C)C(=O)OCc1ccccc1	none
COc1ccc(CNC(=O)C2=CC(c3ccc(OC)c(OC)c3)=NS(=O)(=O)N2C)cc1	none
CC(C)(C)NC(=S)N/N=C\c1ccc(-c2ccc([N+](=O)[O-])cc2)o1	none
Nc1[nH]c(C(=O)c2ccccc2)c(-c2ccc3ccccc3c2)c1C(=O)NCc1cccc2ccccc12	none (no result: CHO parental Ca, NTR1 agonist, OX1R antag-1, OX1R antag-2)
CC(C)(C)CC(C)(C)N=C1NS(=O)(=O)c2cc([N+](=O)[O-])ccc21	none
CC(=O)Nc1cc2c(cc1Cl)-c1ccccc1C2O (stereo unspecified)	none (no result: CHO parental Ca, NTR1 agonist, OX1R antag-1, OX1R antag-2)
COc1ccc(C2=CSC3=NCCN23)cc1Br	none
O=C(O)c1ccc(/C=C2\SC(=S)N(Nc3ccccc3)C2=O)cc1	none
COc1cccc(OC)c1C(=O)Oc1ccc2c(c1)O/C(=C\c1ccncc1)C2=O	NTR1 agonist 51.5, TAAR1 antag 53.0 | NTR1 ag conf 56.2 | nonsel antag count 41.5 | TAAR1 ant conf 55.8 | Ga16 ag counter inactive | TAAR1 ag count inactive
Cc1c(Br)cnn1C(C)C(=O)N1CCN(c2ccc(F)cc2)CC1 (stereo unspecified)	none
CCCC(=O)NC(=S)Nc1cccc(Cl)c1N1CCCC1	NTR1 agonist 51.4 | NTR1 ag conf inactive
COc1cc(NC(=O)COC(=O)c2cnccn2)c(C)cc1[N+](=O)[O-]	none
COc1ccc(N2CCN(C(=O)c3cc(=O)c4ccc(C)cc4o3)CC2)cc1	none

Screening results: PubChem BioAssay, several laboratories
